Reference: ChEMBL document CHEMBL1130208, “(1 alpha, 2 beta, 3 beta, 4 alpha)-1,2-bis[N-propyl-N-(4-phenoxybenzyl) amino]carbonyl]cyclobutane-3,4-dicarboxylic acid (A-87049): a novel potent squalene synthase inhibitor” (J Med Chem, 1997)

How the values were obtained:
Squalene synthase = molecular target: T1, Squalene synthase (Rattus norvegicus, UniProt Q02769); assay: In vitro inhibitory activity against Squalene Synthase
T1 sequence (Q02769 whole entry): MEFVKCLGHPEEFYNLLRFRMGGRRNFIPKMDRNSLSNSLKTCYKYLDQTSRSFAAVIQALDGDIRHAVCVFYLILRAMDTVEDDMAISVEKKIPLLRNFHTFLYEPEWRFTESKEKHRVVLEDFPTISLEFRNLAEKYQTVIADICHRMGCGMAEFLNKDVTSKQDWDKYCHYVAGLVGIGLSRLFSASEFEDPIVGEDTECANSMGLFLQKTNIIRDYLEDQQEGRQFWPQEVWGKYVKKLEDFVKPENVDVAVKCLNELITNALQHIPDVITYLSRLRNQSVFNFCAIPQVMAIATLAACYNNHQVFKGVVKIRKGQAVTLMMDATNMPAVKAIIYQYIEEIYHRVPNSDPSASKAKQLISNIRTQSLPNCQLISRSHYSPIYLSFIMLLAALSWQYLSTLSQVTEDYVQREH
Method in brief: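 Squalene synthase inhibition measured in a rat liver microsomal enzyme assay.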

Monkey [1] = assay: In vivo percent change of HDL cholesterol in monkeys at 20 mg/kg/day for 5 days dose; assay type: functional, Cercopithecidae
Method in brief: (§1)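 Cynomolgus monkeys (n = 4) were given 20 mg/kg po daily for 5 days, and controls received vehicle with 0.2% methocel. Animals were fasted overnight before the last dose and bled from the femoral vein 2 h after dosing on day 5, before feeding. Plasma lipids are expressed as % change from pretreatment, with one-sample t-tests.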

Monkey [2] = assay: In vivo percent change of total cholesterol in monkeys at 20 mg/kg/day for 5 days dose c; assay type: functional, Cercopithecidae; method in brief: as §1
Monkey [3] = assay: In vivo percent change of LDL cholesterol in monkeys at 20 mg/kg/day for 5 days dose; assay type: functional, Cercopithecidae; method in brief: as §1
Monkey [4] = assay: In vivo percent change of total cholesterol in monkeys at 20 mg/kg/day for 5 days dose; assay type: functional, Cercopithecidae; method in brief: as §1

Structure (SMILES)	IC50 (Squalene synthase)	Change (Monkey [1])	Change (Monkey [2])	Change (Monkey [3])	Change (Monkey [4])
CN(Cc1ccc(OCc2ccccc2)cc1)C(=O)[C@@H]1[C@H](C(=O)O)[C@@H](C(=O)O)[C@H]1C(=O)N(C)Cc1ccc(OCc2ccccc2)cc1	10 µM				
CCCN(Cc1ccc(Oc2ccccc2)cc1)C(=O)[C@@H]1[C@H](C(=O)O)[C@@H](C(=O)O)[C@H]1C(=O)N(CCC)Cc1ccc(Oc2ccccc2)cc1		-4%	-12%	-36%	
CN(Cc1cccc(Oc2ccccc2)c1)C(=O)[C@@H]1[C@H](C(=O)O)[C@@H](C(=O)O)[C@H]1C(=O)N(C)Cc1cccc(Oc2ccccc2)c1	8 µM				
CC(C)N(Cc1ccc(Oc2ccccc2)cc1)C(=O)[C@@H]1[C@H](C(=O)O)[C@@H](C(=O)O)[C@H]1C(=O)N(Cc1ccc(Oc2ccccc2)cc1)C(C)C	0.14 µM				
CC[C@H](C)C(=O)O[C@H]1C[C@@H](C)C=C2C=C[C@H](C)[C@H](CC[C@@H]3C[C@@H](O)CC(=O)O3)[C@H]21 [LOVASTATIN]		-12%		-21%	-19%
